ChEMBL document CHEMBL1148035, “Isolation of bioactive and other oxoaporphine alkaloids from two annonaceous plants, Xylopia aethiopica and Miliusa cf. banacea” (J Nat Prod, 1994)

Legend:
[1] = biological target: DNA topoisomerase 2-alpha (Homo sapiens, UniProt P11388); assay: Inhibition of DNA topoisomerase 2 assessed as bacteriophage P4 DNA unknotting after 30 mins
Saccharomyces cerevisiae [2] = assay: DNA damaging activity against rad 52 DNA repair gene/topoisomerase 1 deficient Saccharomyces cerevisiae mutant assessed as drug level required to produce 12 mm zone of inhibition well after 48 hrs; assay type: functional
In short: (§1)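 Yeast agar-well diffusion assay: test material in a 100 μl well, incubated 48 h at 37°. IC12 is the concentration in μg/ml giving a 12 mm diameter zone of inhibition around the well. Reported values are averages of 2 or 3 determinations.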

Saccharomyces cerevisiae [3] = assay: DNA damaging activity against rad 52 DNA repair gene deficient Saccharomyces cerevisiae mutant assessed as drug level required to produce 12 mm zone of inhibition after 48 hrs; assay type: functional; in short: as §1
Saccharomyces cerevisiae [4] = assay: DNA damaging activity against rad 6 DNA repair gene deficient Saccharomyces cerevisiae mutant assessed as drug level required to produce 12 mm zone of inhibition well after 48 hrs; assay type: functional; in short: as §1
Saccharomyces cerevisiae [5] = assay: Antifungal activity against rad 6 DNA repair gene deficient Saccharomyces cerevisiae mutant at 500 ug/ml; assay type: functional; details: read-out: IZ
In short: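 Yeast well-diffusion assay against the rad 6 DNA-repair-deficient Saccharomyces cerevisiae strain. Sample is applied at the stated concentration (μg/ml) to a 100 μl well. Plates are incubated 48 h at 37°. Read-out is the diameter of the zone of inhibition, in mm.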

Saccharomyces cerevisiae [6] = assay: DNA damaging activity against wild type Saccharomyces cerevisiae expressing rad DNA repair gene assessed as drug level required to produce 12 mm zone of inhibition after 48 hrs; assay type: functional; in short: as §1

Chain of DNA topoisomerase 2-alpha (P11388 whole entry): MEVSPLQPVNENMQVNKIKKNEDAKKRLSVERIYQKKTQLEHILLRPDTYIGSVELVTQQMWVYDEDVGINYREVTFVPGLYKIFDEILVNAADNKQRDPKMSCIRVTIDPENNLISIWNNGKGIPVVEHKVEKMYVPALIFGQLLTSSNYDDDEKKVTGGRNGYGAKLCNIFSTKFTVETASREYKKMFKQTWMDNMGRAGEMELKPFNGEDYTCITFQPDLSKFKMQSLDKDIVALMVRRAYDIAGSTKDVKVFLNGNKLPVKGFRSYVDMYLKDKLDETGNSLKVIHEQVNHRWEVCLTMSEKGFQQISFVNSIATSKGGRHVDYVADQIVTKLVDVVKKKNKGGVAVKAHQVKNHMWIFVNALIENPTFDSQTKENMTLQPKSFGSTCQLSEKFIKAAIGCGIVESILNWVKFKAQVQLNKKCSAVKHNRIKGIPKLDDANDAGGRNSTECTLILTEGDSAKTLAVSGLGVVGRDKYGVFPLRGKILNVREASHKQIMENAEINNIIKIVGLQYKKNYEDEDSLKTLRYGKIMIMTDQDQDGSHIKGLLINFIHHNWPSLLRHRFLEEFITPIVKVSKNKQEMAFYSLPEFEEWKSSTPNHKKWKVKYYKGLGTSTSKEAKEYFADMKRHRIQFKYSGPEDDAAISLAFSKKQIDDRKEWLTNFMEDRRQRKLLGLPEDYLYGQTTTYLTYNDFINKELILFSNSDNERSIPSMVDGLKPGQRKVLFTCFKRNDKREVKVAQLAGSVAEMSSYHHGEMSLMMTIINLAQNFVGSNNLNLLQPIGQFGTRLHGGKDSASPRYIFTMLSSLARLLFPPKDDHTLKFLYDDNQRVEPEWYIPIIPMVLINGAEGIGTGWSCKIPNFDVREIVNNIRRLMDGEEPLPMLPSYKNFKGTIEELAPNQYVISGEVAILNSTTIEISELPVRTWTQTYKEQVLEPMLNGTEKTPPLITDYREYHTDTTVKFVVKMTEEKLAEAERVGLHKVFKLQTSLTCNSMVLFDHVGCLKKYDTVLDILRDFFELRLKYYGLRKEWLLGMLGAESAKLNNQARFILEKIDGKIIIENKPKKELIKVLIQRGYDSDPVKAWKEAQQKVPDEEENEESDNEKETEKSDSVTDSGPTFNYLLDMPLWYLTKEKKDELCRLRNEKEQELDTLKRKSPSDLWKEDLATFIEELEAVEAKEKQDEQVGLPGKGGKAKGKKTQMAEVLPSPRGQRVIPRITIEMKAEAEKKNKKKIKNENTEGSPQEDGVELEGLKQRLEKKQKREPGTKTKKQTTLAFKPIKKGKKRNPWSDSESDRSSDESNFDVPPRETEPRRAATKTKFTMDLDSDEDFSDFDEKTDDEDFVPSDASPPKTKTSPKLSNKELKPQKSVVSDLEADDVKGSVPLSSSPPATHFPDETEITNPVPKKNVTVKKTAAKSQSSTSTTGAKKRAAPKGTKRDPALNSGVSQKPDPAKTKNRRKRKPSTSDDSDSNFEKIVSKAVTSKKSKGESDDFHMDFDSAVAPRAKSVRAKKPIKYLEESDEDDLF

Row | Structure (SMILES) | IC50 [1] [µM] | Activity (Saccharomyces cerevisiae [2]) [µg/mL] | Activity (Saccharomyces cerevisiae [3]) [µg/mL] | Activity (Saccharomyces cerevisiae [4]) [µg/mL] | zone of inhibition at 500 µg/mL (Saccharomyces cerevisiae [5]) [mm] | Activity (Saccharomyces cerevisiae [6]) [µg/mL]
1 | COc1ccc2c(c1)-c1c3c(cc4ccnc(c14)C2=O)OCO3 | 81.9 | 113 | 214 |  |  | 
2 | O=C1c2ccc(O)cc2-c2c3c(cc4ccnc1c24)OCO3 | 42.9 | 72 | 295 |  |  | 
3 | CC[C@@]1(O)C(=O)OCc2c1cc1n(c2=O)Cc2cc3ccccc3nc2-1 [CAMPTOTHECIN] |  | >20 | 0.6 | 8.7 |  | 
4 | COc1c(OC)c2c3c(nccc3c1OC)C(=O)c1ccccc1-2 [HOMOMOSCHATOLINE] |  | >500 | >500 | >500 |  | 
5 | O=C1c2ccccc2-c2c3c(cc4ccnc1c24)OCO3 [LIRIODENINE] |  |  | 16.7 |  | 15 | 500
6 | COc1cc2ccnc3c2c(c1OC)-c1ccccc1C3=O [LYSICAMINE] |  | 390 | 300 | >500 |  | 
7 | COc1cc2c(cc1OC)-c1c(OC)c(OC)cc3ccnc(c13)C2=O [OXOGLAUCINE] |  | >500 | >500 | >500 |  | >500
8 | COc1c(OC)c2c3c(nccc3c1OC)C(=O)c1cc3c(cc1-2)OCO3 [OXOPHOEBINE] |  | 2.6 | 6.4 | 4.7 |  | >500
9 | COC1=C(N)C(=O)c2nc(-c3nc(C(=O)O)c(C)c(-c4ccc(OC)c(OC)c4O)c3N)ccc2C1=O [STREPTONIGRIN] |  | <0.4 | 0.4 | 2.4 |  | 
